Broadly, the GI50 is the concentration giving 50% growth inhibition. Read a low GI50 as more potent growth inhibition.

The structures appear in SMILES notation.

The test system of test [1] is HepG2. Description: Induction of apoptosis in human HepG2 cells assessed as fold change in caspase-3 level at 3 times GI50 incubated for 6 hrs by colorimetric assay relative to control. The class given is functional. A digest of the protocol:
(§1)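 Lysates taken from HepG2 cells 1, 6 or 24 h after treatment at 0.3×, 1× or 3× GI50. Lysis on ice for 10 min, then 10 000 × g spin; protein measured by Bradford. 80 μg protein incubated with DTT and DEVD-pNA substrate for 1 h at 37 °C, in triplicate; absorbance read at 405 nm. Result expressed as fold change versus untreated cells. Camptothecin 0.5 μM as control; mean and SE reported.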

The subject of test [2] is HepG2. Description: Induction of apoptosis in human HepG2 cells assessed as fold change in caspase-3 level at 0.3 times GI50 incubated for 1 hr by colorimetric assay relative to control. The class given is functional. The procedure, abridged:
as §1

The subject of test [3] is HepG2. Description: Induction of apoptosis in human HepG2 cells assessed as early apoptotic cells at 3 times GI50 incubated for 24 hrs by Annexin V-FITC/PI staining based flow cytometry (reference value: 2.98 %). The test is classed as functional. On the technique in general: In flow cytometry, cells or beads pass a laser one at a time.
Another test relates to Hep 3B2. Description: Cytotoxicity against human Hep3B cells incubated for 96 hrs by MTT assay. The test is classed as functional. The procedure, abridged:
(§2)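 Cells grown in DMEM with 10% FBS and 1% antibiotic at 37 °C, 5% CO2. Trypsinised, seeded at 3 × 10^4 cells per mL, treated over an eight-point titration for 96 h. MTT (0.5 mg mL−1) added for 4 h at 37 °C, formazan dissolved in DMSO, absorbance read at 570 nm. GI50 is the concentration halving the MTT signal versus untreated control. Ellipticine served as reference; n ≥ 3 repeats.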
In general terms: Tetrazolium dyes change colour on reduction, which living cells bring about.

The nature of test [4]: Cytotoxicity against human Huh-7R cells incubated for 96 hrs by MTT assay. The test is classed as functional. The procedure, abridged:
as §2

In test [5] the test system is HepG2. Description: Induction of apoptosis in human HepG2 cells assessed as fold change in caspase-3 level at 0.3 times GI50 incubated for 24 hrs by colorimetric assay relative to control. The test is classed as functional. A digest of the protocol: as §1
Test [6] relates to HepG2. Description: Induction of apoptosis in human HepG2 cells assessed as fold change in caspase-3 level at GI50 incubated for 1 hr by colorimetric assay relative to control. The class given is functional. The procedure, abridged:
as §1

Test [7] concerns HepG2. Description: Induction of apoptosis in human HepG2 cells assessed as fold change in caspase-3 level at GI50 incubated for 6 hrs by colorimetric assay relative to control. The test is classed as functional. A digest of the protocol:
as §1

For test [8], the system named is HepG2. Description: Induction of apoptosis in human HepG2 cells assessed as late apoptotic cells at GI50 incubated for 24 hrs by Annexin V-FITC/PI staining based flow cytometry (reference value: 3.06 %). The test is classed as functional.
The next test deals with Huh-7. Description: Cytotoxicity against human Huh-7 cells incubated for 96 hrs by MTT assay. The test is classed as functional. The procedure, abridged: as §2
Test [9] deals with HepG2. Description: Induction of cell cycle arrest in human HepG2 cells assessed as accumulation at S phase at 3 times IC50 incubated for 24 hrs by PI staining based flow cytometry (reference value: 46.83 %). The test is classed as functional.
The subject of test [10] is HepG2. Description: Induction of apoptosis in human HepG2 cells assessed as viable cells at 3 times GI50 incubated for 24 hrs by Annexin V-FITC/PI staining based flow cytometry (reference value: 88.62 %). The class given is functional.
Test [11] relates to HepG2. Description: Induction of apoptosis in human HepG2 cells assessed as fold change in caspase-3 level at 3 times GI50 incubated for 1 hr by colorimetric assay relative to control. The test is classed as functional. The procedure, abridged:
as §1

The subject of test [12] is HepG2. Description: Induction of apoptosis in human HepG2 cells assessed as fold change in caspase-3 level at 0.3 times GI50 incubated for 6 hrs by colorimetric assay relative to control. The test is classed as functional. The procedure, abridged:
as §1

Test [13] has as its system HepG2. Description: Induction of cell cycle arrest in human HepG2 cells assessed as accumulation at G0/G1 phase at IC50 incubated for 24 hrs by PI staining based flow cytometry (reference value: 24.63 %). The class given is functional.
Test [14] has as its system HepG2. Description: Induction of apoptosis in human HepG2 cells assessed as fold change in caspase-3 level at 3 times GI50 incubated for 24 hrs by colorimetric assay relative to control. The test is classed as functional. The procedure, abridged:
as §1

Test [15] concerns HepG2. Description: Induction of cell cycle arrest in human HepG2 cells assessed as accumulation at S phase at IC50 incubated for 24 hrs by PI staining based flow cytometry (reference value: 46.83 %). The test is classed as functional.
Test [16] deals with HepG2. Description: Induction of apoptosis in human HepG2 cells assessed as necrotic cells at GI50 incubated for 24 hrs by Annexin V-FITC/PI staining based flow cytometry (reference value: 5.34 %). The class given is functional.
In test [17] the test system is HepG2. Description: Induction of apoptosis in human HepG2 cells assessed as early apoptotic cells at GI50 incubated for 24 hrs by Annexin V-FITC/PI staining based flow cytometry (reference value: 2.98 %). The test is classed as functional.
Test [18] relates to HepG2. Description: Induction of apoptosis in human HepG2 cells assessed as fold change in caspase-3 level at GI50 incubated for 24 hrs by colorimetric assay relative to control. The test is classed as functional. The procedure, abridged:
as §1

Test [19] has as its system HepG2. Description: Induction of apoptosis in human HepG2 cells assessed as late apoptotic cells at 3 times GI50 incubated for 24 hrs by Annexin V-FITC/PI staining based flow cytometry (reference value: 3.06 %). The test is classed as functional.
Test [20] relates to HepG2. Description: Induction of apoptosis in human HepG2 cells assessed as viable cells at GI50 incubated for 24 hrs by Annexin V-FITC/PI staining based flow cytometry (reference value: 88.62 %). The class given is functional.
For test [21], the system named is HepG2. Description: Induction of cell cycle arrest in human HepG2 cells assessed as accumulation at G2/M phase at 3 times IC50 incubated for 24 hrs by PI staining based flow cytometry (reference value: 27.69 %). The class given is functional.
Test [22] concerns HepG2. Description: Cytotoxicity against human HepG2 cells incubated for 96 hrs by MTT assay. The class given is functional. A digest of the protocol: as §2
For test [23], the system named is HepG2. Description: Induction of apoptosis in human HepG2 cells assessed as necrotic cells at 3 times GI50 incubated for 24 hrs by Annexin V-FITC/PI staining based flow cytometry (reference value: 5.34 %). The test is classed as functional.
The subject of test [24] is HepG2. Description: Induction of cell cycle arrest in human HepG2 cells assessed as accumulation at G2/M phase at IC50 incubated for 24 hrs by PI staining based flow cytometry (reference value: 27.69 %). The test is classed as functional.
For test [25], the system named is HepG2. Description: Induction of cell cycle arrest in human HepG2 cells assessed as accumulation at G0/G1 phase at 3 times IC50 incubated for 24 hrs by PI staining based flow cytometry (reference value: 24.63 %). The class given is functional.
The test system of test [26] is HepG2. Description: Induction of apoptosis in human HepG2 cells assessed as fold change in caspase-3 level at 0.5 uM incubated for 24 hrs by colorimetric assay relative to control.
Test [27] relates to HepG2. Description: Induction of apoptosis in human HepG2 cells assessed as early apoptotic cells incubated for 24 hrs by Annexin V-FITC/PI staining based flow cytometry (reference value: 2.98 %). The class given is functional.
Test [28] deals with HepG2. Description: Induction of apoptosis in human HepG2 cells assessed as late apoptotic cells incubated for 24 hrs by Annexin V-FITC/PI staining based flow cytometry (reference value: 3.06 %). The class given is functional.
The test system of test [29] is HepG2. Description: Induction of apoptosis in human HepG2 cells assessed as necrotic cells incubated for 24 hrs by Annexin V-FITC/PI staining based flow cytometry (reference value: 5.34 %). The test is classed as functional.
In test [30] the test system is HepG2. Description: Induction of apoptosis in human HepG2 cells assessed as fold change in caspase-3 level at 0.5 uM incubated for 6 hrs by colorimetric assay relative to control.
In test [31] the test system is HepG2. Description: Induction of apoptosis in human HepG2 cells assessed as viable cells incubated for 24 hrs by Annexin V-FITC/PI staining based flow cytometry (reference value: 88.62 %). The class given is functional.
Test [32] relates to HepG2. Description: Induction of apoptosis in human HepG2 cells assessed as fold change in caspase-3 level at 0.5 uM incubated for 1 hr by colorimetric assay relative to control.

Consider `COc1cc([C@H]2Oc3cc([C@H]4Oc5cc(O)cc(O)c5C(=O)[C@@H]4OC(=O)CNC(=O)[C@]45CC[C@@H](C)[C@H](C)[C@H]4C4=CC[C@@H]6[C@@]7(C)C[C@@H](OC(C)=O)[C@H](OC(C)=O)[C@@](C)(COC(C)=O)[C@@H]7[C@H](O)C[C@@]6(C)[C@]4(C)CC5)ccc3O[C@@H]2CO)ccc1O`, for which the “fold change (FC)” value with HepG2 [1] is given as 1.27; in the test with HepG2 [2], 0.59; in the test with HepG2 [5], 1.62; with HepG2 [6], 0.76; with HepG2 [7], 1.09; with HepG2 [11] it was 1.69. Moreover, the “fold change (FC)” value in the test with HepG2 [12] is reported as 0.76; in the test with HepG2 [14], 1.37; in the test on HepG2 [18], 1.86. In addition, the Activity with HepG2 [3] came out at 1.28%; with HepG2 [8] it was 4.92%; in the test with HepG2 [9], 60.41%; with HepG2 [10] it was 84%; in the test on HepG2 [13], 26.72%; in the test on HepG2 [15], 61.09%. Besides, the Activity with HepG2 [16] turned out to be 13.32%; in the test with HepG2 [17], 10.65%; in the test with HepG2 [19] it was 0.91%; with HepG2 [20], 71.11%; in the test on HepG2 [21] it was 11.8%; in the test on HepG2 [23], 13.81%. In addition, the Activity turned out to be 9.78% in the test on HepG2 [24] and 27.07% in the test on HepG2 [25]. Also, the GI50 with Hep 3B2 is 9.61 µM; in [4], 14.2 µM; in the test with Huh-7, 13.8 µM; in the test on HepG2 [22], 32.5 µM.

Take `CC[C@@]1(O)C(=O)OCc2c1cc1n(c2=O)Cc2cc3ccccc3nc2-1` [CAMPTOTHECIN]: the “fold change (FC)” value came out at 2.19 in the test with HepG2 [26], 2.21 in the test with HepG2 [30] and 1.94 in the test with HepG2 [32]. Further, the Activity in the test with HepG2 [27] came out at 14.78%; in the test with HepG2 [28], 2.3%; with HepG2 [29] it was 3.85%; in the test on HepG2 [31], 79.08%.

As for `C[C@H]1[C@H](C)CC[C@]2(C(=O)O)CC[C@]3(C)C(=CC[C@@H]4[C@@]5(C)C[C@@H](O)[C@H](O)[C@@](C)(CO)[C@@H]5[C@H](O)C[C@]43C)[C@H]12` [MADECASSIC ACID], the “fold change (FC)” value worked out at 1.71 in the test with HepG2 [1]; 0.74 in the test with HepG2 [2]; 0.99 with HepG2 [5]; 0.94 in the test on HepG2 [6]; 1.16 in the test on HepG2 [7]; 0.97 in the test on HepG2 [11]. Besides, the “fold change (FC)” value is on record as 0.81 in the test on HepG2 [12], 0.54 with HepG2 [14] and 0.68 in the test on HepG2 [18]. The Activity in the test on HepG2 [3] is 13.37%; with HepG2 [8], 4.29%; with HepG2 [9] it was 24.25%; in the test on HepG2 [10] it was 72.03%; with HepG2 [13] it was 19.29%; in the test on HepG2 [15], 58.52%. In addition, the Activity amounted to 6.23% in the test with HepG2 [16]; 9% with HepG2 [17]; 6.16% in the test with HepG2 [19]; 80.48% with HepG2 [20]; 20.71% with HepG2 [21]; 8.44% in the test on HepG2 [23]. The Activity came to 21.51% in the test on HepG2 [24] and 54.22% with HepG2 [25]. Moreover, the 50% growth inhibitory concentration (GI50) in the test with Hep 3B2 stood at 178 µM; in test [4] it was 215 µM; with Huh-7, 198 µM; in the test on HepG2 [22] it was 161 µM.
